# Reference: ChEMBL document CHEMBL4689842, “EUbOPEN Chemogenomics Library wave 1” (2021)
# System: Fibroblast
# Assay: Multiplex assay against human fibroblast
# Type: toxicity, cell-based
# Summary of the method: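 At seeding, live cells were stained with Hoechst33342, BioTracker Green Microtubule Cytoskeleton Dye, MitoTracker Red and Annexin V Alexa Fluor 680. After compound addition they were imaged on a CQ1 microscope at 37°C and 5% CO2, and CellPathfinder machine-learning gating sorted them into Hoechst high-intensity objects or normal cells, with normal cells further split into healthy, pyknosed or fragmented nuclei and pyknosed cells into mitotic or apoptotic. Tubulin, mitochondrial-mass and membrane-permeability phenotypes are given as per cents of cells with healthy nuclei.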
# [1] = 12 h, 1 µM, compound concentration 1 uM, replicate 1
# [2] = 12 h, 1 µM, compound concentration 1 uM, replicate 2
# [3] = 12 h, 10 µM, compound concentration 10 uM, replicate 1
# [4] = 12 h, 10 µM, compound concentration 10 uM, replicate 2
# [5] = 24 h, 1 µM, compound concentration 1 uM, replicate 1
# [6] = 24 h, 1 µM, compound concentration 1 uM, replicate 2
# [7] = 24 h, 10 µM, compound concentration 10 uM, replicate 1
# [8] = 24 h, 10 µM, compound concentration 10 uM, replicate 2
# [9] = 48 h, 1 µM, compound concentration 1 uM, replicate 1
# [10] = 48 h, 1 µM, compound concentration 1 uM, replicate 2
# [11] = 48 h, 10 µM, compound concentration 10 uM, replicate 1
# [12] = 48 h, 10 µM, compound concentration 10 uM, replicate 2
structure (smiles),measurement,setting,value
S=C(NCCCc1c[nH]cn1)NCCCN(Cc1ccc(Cl)c(Cl)c1)c1ccc(Br)cn1,Population Apoptotic (%),[1],52%
same,Population Fragmented Nuclei (%),[1],28%
same,Population Healthy Nuclei (%),[1],42%
same,Population Hoechst High Intensity Objects (%),[1],13%
same,Population Membrane Permeable-Phenotype (%),[1],28%
same,Population Mitochondria Different-Phenotype (%),[1],11%
same,Population Mitotic Cells (%),[1],47%
same,Population Normal (%),[1],86%
same,Population Pyknosed Nuclei (%),[1],28%
same,Population Tubulin-Different-Phenotype (%),[1],55%
same,Total Cell Count,[1],140
same,Population Apoptotic (%),[2],0%
same,Population Fragmented Nuclei (%),[2],17%
same,Population Healthy Nuclei (%),[2],82%
same,Population Hoechst High Intensity Objects (%),[2],15%
same,Population Membrane Permeable-Phenotype (%),[2],8%
same,Population Mitochondria Different-Phenotype (%),[2],8%
same,Population Mitotic Cells (%),[2],0%
same,Population Normal (%),[2],84%
same,Population Pyknosed Nuclei (%),[2],0%
same,Population Tubulin-Different-Phenotype (%),[2],4%
same,Total Cell Count,[2],79
same,Population Apoptotic (%),[3],46%
same,Population Fragmented Nuclei (%),[3],18%
same,Population Healthy Nuclei (%),[3],8%
same,Population Hoechst High Intensity Objects (%),[3],20%
same,Population Membrane Permeable-Phenotype (%),[3],66%
same,Population Mitochondria Different-Phenotype (%),[3],11%
same,Population Mitotic Cells (%),[3],53%
same,Population Normal (%),[3],79%
same,Population Pyknosed Nuclei (%),[3],72%
same,Population Tubulin-Different-Phenotype (%),[3],88%
same,Total Cell Count,[3],133
same,Population Apoptotic (%),[4],93%
same,Population Fragmented Nuclei (%),[4],25%
same,Population Healthy Nuclei (%),[4],2%
same,Population Hoechst High Intensity Objects (%),[4],11%
same,Population Membrane Permeable-Phenotype (%),[4],100%
same,Population Mitochondria Different-Phenotype (%),[4],100%
same,Population Mitotic Cells (%),[4],6%
same,Population Normal (%),[4],88%
same,Population Tubulin-Different-Phenotype (%),[4],100%
same,Total Cell Count,[4],33
same,Population Apoptotic (%),[5],66%
same,Population Fragmented Nuclei (%),[5],32%
same,Population Healthy Nuclei (%),[5],48%
same,Population Hoechst High Intensity Objects (%),[5],17%
same,Population Membrane Permeable-Phenotype (%),[5],19%
same,Population Mitochondria Different-Phenotype (%),[5],11%
same,Population Mitotic Cells (%),[5],33%
same,Population Normal (%),[5],82%
same,Population Pyknosed Nuclei (%),[5],18%
same,Population Tubulin-Different-Phenotype (%),[5],64%
same,Total Cell Count,[5],154
same,Population Apoptotic (%),[6],0%
same,Population Fragmented Nuclei (%),[6],19%
same,Population Healthy Nuclei (%),[6],80%
same,Population Hoechst High Intensity Objects (%),[6],8%
same,Population Membrane Permeable-Phenotype (%),[6],16%
same,Population Mitochondria Different-Phenotype (%),[6],8%
same,Population Mitotic Cells (%),[6],0%
same,Population Normal (%),[6],91%
same,Population Pyknosed Nuclei (%),[6],0%
same,Population Tubulin-Different-Phenotype (%),[6],20%
same,Total Cell Count,[6],79
same,Population Apoptotic (%),[7],53%
same,Population Fragmented Nuclei (%),[7],24%
same,Population Healthy Nuclei (%),[7],15%
same,Population Hoechst High Intensity Objects (%),[7],21%
same,Population Membrane Permeable-Phenotype (%),[7],56%
same,Population Mitochondria Different-Phenotype (%),[7],18%
same,Population Mitotic Cells (%),[7],46%
same,Population Normal (%),[7],78%
same,Population Pyknosed Nuclei (%),[7],60%
same,Population Tubulin-Different-Phenotype (%),[7],93%
same,Total Cell Count,[7],133
same,Population Apoptotic (%),[8],100%
same,Population Fragmented Nuclei (%),[8],12%
same,Population Healthy Nuclei (%),[8],24%
same,Population Hoechst High Intensity Objects (%),[8],25%
same,Population Membrane Permeable-Phenotype (%),[8],94%
same,Population Mitochondria Different-Phenotype (%),[8],88%
same,Population Mitotic Cells (%),[8],0%
same,Population Normal (%),[8],74%
same,Population Pyknosed Nuclei (%),[8],62%
same,Population Tubulin-Different-Phenotype (%),[8],88%
same,Total Cell Count,[8],34
same,Population Apoptotic (%),[9],57%
same,Population Fragmented Nuclei (%),[9],50%
same,Population Healthy Nuclei (%),[9],39%
same,Population Hoechst High Intensity Objects (%),[9],20%
same,Population Membrane Permeable-Phenotype (%),[9],24%
same,Population Mitochondria Different-Phenotype (%),[9],1%
same,Population Mitotic Cells (%),[9],42%
same,Population Normal (%),[9],79%
same,Population Pyknosed Nuclei (%),[9],9%
same,Population Tubulin-Different-Phenotype (%),[9],36%
same,Total Cell Count,[9],184
same,Population Apoptotic (%),[10],50%
same,Population Fragmented Nuclei (%),[10],40%
same,Population Healthy Nuclei (%),[10],58%
same,Population Hoechst High Intensity Objects (%),[10],21%
same,Population Membrane Permeable-Phenotype (%),[10],23%
same,Population Mitochondria Different-Phenotype (%),[10],0%
same,Population Mitotic Cells (%),[10],50%
same,Population Normal (%),[10],78%
same,Population Pyknosed Nuclei (%),[10],1%
same,Population Tubulin-Different-Phenotype (%),[10],63%
same,Total Cell Count,[10],220
same,Population Apoptotic (%),[11],58%
same,Population Fragmented Nuclei (%),[11],34%
same,Population Healthy Nuclei (%),[11],25%
same,Population Hoechst High Intensity Objects (%),[11],34%
same,Population Membrane Permeable-Phenotype (%),[11],39%
same,Population Mitochondria Different-Phenotype (%),[11],26%
same,Population Mitotic Cells (%),[11],41%
same,Population Normal (%),[11],65%
same,Population Pyknosed Nuclei (%),[11],40%
same,Population Tubulin-Different-Phenotype (%),[11],91%
same,Total Cell Count,[11],137
same,Population Apoptotic (%),[12],80%
same,Population Fragmented Nuclei (%),[12],37%
same,Population Healthy Nuclei (%),[12],16%
same,Population Hoechst High Intensity Objects (%),[12],33%
same,Population Membrane Permeable-Phenotype (%),[12],77%
same,Population Mitochondria Different-Phenotype (%),[12],0%
same,Population Mitotic Cells (%),[12],20%
same,Population Normal (%),[12],66%
same,Population Pyknosed Nuclei (%),[12],46%
same,Population Tubulin-Different-Phenotype (%),[12],100%
same,Total Cell Count,[12],81
CCc1cccc(CC)c1NC(=O)c1nn(C)c2c1CCc1cnc(Nc3ccc(C(=O)NC4CCN(C)CC4)cc3OC(F)(F)F)nc1-2,Population Apoptotic (%),[1],62%
same,Population Fragmented Nuclei (%),[1],22%
same,Population Healthy Nuclei (%),[1],38%
same,Population Hoechst High Intensity Objects (%),[1],7%
same,Population Membrane Permeable-Phenotype (%),[1],24%
same,Population Mitochondria Different-Phenotype (%),[1],7%
same,Population Mitotic Cells (%),[1],37%
same,Population Normal (%),[1],92%
same,Population Pyknosed Nuclei (%),[1],39%
same,Population Tubulin-Different-Phenotype (%),[1],47%
same,Total Cell Count,[1],160
same,Population Apoptotic (%),[2],40%
same,Population Fragmented Nuclei (%),[2],1%
same,Population Healthy Nuclei (%),[2],83%
same,Population Hoechst High Intensity Objects (%),[2],13%
same,Population Membrane Permeable-Phenotype (%),[2],5%
same,Population Mitochondria Different-Phenotype (%),[2],14%
same,Population Mitotic Cells (%),[2],60%
same,Population Normal (%),[2],86%
same,Population Pyknosed Nuclei (%),[2],15%
same,Population Tubulin-Different-Phenotype (%),[2],18%
same,Total Cell Count,[2],51
same,Population Apoptotic (%),[3],61%
same,Population Fragmented Nuclei (%),[3],24%
same,Population Healthy Nuclei (%),[3],51%
same,Population Hoechst High Intensity Objects (%),[3],21%
same,Population Membrane Permeable-Phenotype (%),[3],8%
same,Population Mitochondria Different-Phenotype (%),[3],26%
same,Population Mitotic Cells (%),[3],38%
same,Population Normal (%),[3],78%
same,Population Pyknosed Nuclei (%),[3],23%
same,Population Tubulin-Different-Phenotype (%),[3],60%
same,Total Cell Count,[3],139
same,Population Apoptotic (%),[4],46%
same,Population Fragmented Nuclei (%),[4],12%
same,Population Healthy Nuclei (%),[4],70%
same,Population Hoechst High Intensity Objects (%),[4],5%
same,Population Membrane Permeable-Phenotype (%),[4],15%
same,Population Mitochondria Different-Phenotype (%),[4],98%
same,Population Mitotic Cells (%),[4],53%
same,Population Normal (%),[4],94%
same,Population Pyknosed Nuclei (%),[4],17%
same,Population Tubulin-Different-Phenotype (%),[4],86%
same,Total Cell Count,[4],75
same,Population Apoptotic (%),[5],48%
same,Population Fragmented Nuclei (%),[5],23%
same,Population Healthy Nuclei (%),[5],40%
same,Population Hoechst High Intensity Objects (%),[5],11%
same,Population Membrane Permeable-Phenotype (%),[5],23%
same,Population Mitochondria Different-Phenotype (%),[5],5%
same,Population Mitotic Cells (%),[5],52%
same,Population Normal (%),[5],88%
same,Population Pyknosed Nuclei (%),[5],35%
same,Population Tubulin-Different-Phenotype (%),[5],53%
same,Total Cell Count,[5],157
same,Population Apoptotic (%),[6],37%
same,Population Fragmented Nuclei (%),[6],7%
same,Population Healthy Nuclei (%),[6],81%
same,Population Hoechst High Intensity Objects (%),[6],10%
same,Population Membrane Permeable-Phenotype (%),[6],5%
same,Population Mitochondria Different-Phenotype (%),[6],12%
same,Population Mitotic Cells (%),[6],62%
same,Population Normal (%),[6],89%
same,Population Pyknosed Nuclei (%),[6],11%
same,Population Tubulin-Different-Phenotype (%),[6],19%
same,Total Cell Count,[6],53
same,Population Apoptotic (%),[7],62%
same,Population Fragmented Nuclei (%),[7],25%
same,Population Healthy Nuclei (%),[7],49%
same,Population Hoechst High Intensity Objects (%),[7],30%
same,Population Membrane Permeable-Phenotype (%),[7],16%
same,Population Mitochondria Different-Phenotype (%),[7],40%
same,Population Mitotic Cells (%),[7],37%
same,Population Normal (%),[7],69%
same,Population Pyknosed Nuclei (%),[7],25%
same,Population Tubulin-Different-Phenotype (%),[7],50%
same,Total Cell Count,[7],161
same,Population Apoptotic (%),[8],50%
same,Population Fragmented Nuclei (%),[8],15%
same,Population Healthy Nuclei (%),[8],63%
same,Population Hoechst High Intensity Objects (%),[8],2%
same,Population Membrane Permeable-Phenotype (%),[8],26%
same,Population Mitochondria Different-Phenotype (%),[8],91%
same,Population Mitotic Cells (%),[8],50%
same,Population Normal (%),[8],97%
same,Population Pyknosed Nuclei (%),[8],20%
same,Population Tubulin-Different-Phenotype (%),[8],73%
same,Total Cell Count,[8],77
same,Population Apoptotic (%),[9],67%
same,Population Fragmented Nuclei (%),[9],31%
same,Population Healthy Nuclei (%),[9],45%
same,Population Hoechst High Intensity Objects (%),[9],15%
same,Population Membrane Permeable-Phenotype (%),[9],16%
same,Population Mitochondria Different-Phenotype (%),[9],7%
same,Population Mitotic Cells (%),[9],32%
same,Population Normal (%),[9],84%
same,Population Pyknosed Nuclei (%),[9],23%
same,Population Tubulin-Different-Phenotype (%),[9],40%
same,Total Cell Count,[9],141
same,Population Apoptotic (%),[10],20%
same,Population Fragmented Nuclei (%),[10],38%
same,Population Healthy Nuclei (%),[10],55%
same,Population Hoechst High Intensity Objects (%),[10],11%
same,Population Membrane Permeable-Phenotype (%),[10],10%
same,Population Mitochondria Different-Phenotype (%),[10],4%
same,Population Mitotic Cells (%),[10],80%
same,Population Normal (%),[10],88%
same,Population Pyknosed Nuclei (%),[10],5%
same,Population Tubulin-Different-Phenotype (%),[10],42%
same,Total Cell Count,[10],102
same,Population Apoptotic (%),[11],70%
same,Population Fragmented Nuclei (%),[11],31%
same,Population Healthy Nuclei (%),[11],50%
same,Population Hoechst High Intensity Objects (%),[11],38%
same,Population Membrane Permeable-Phenotype (%),[11],16%
same,Population Mitochondria Different-Phenotype (%),[11],15%
same,Population Mitotic Cells (%),[11],30%
same,Population Normal (%),[11],61%
same,Population Pyknosed Nuclei (%),[11],18%
same,Population Tubulin-Different-Phenotype (%),[11],47%
same,Total Cell Count,[11],172
same,Population Apoptotic (%),[12],25%
same,Population Fragmented Nuclei (%),[12],29%
same,Population Healthy Nuclei (%),[12],67%
same,Population Hoechst High Intensity Objects (%),[12],15%
same,Population Membrane Permeable-Phenotype (%),[12],30%
same,Population Mitochondria Different-Phenotype (%),[12],10%
same,Population Mitotic Cells (%),[12],75%
same,Population Normal (%),[12],84%
same,Population Pyknosed Nuclei (%),[12],2%
same,Population Tubulin-Different-Phenotype (%),[12],43%
same,Total Cell Count,[12],158
